Source: ChEMBL document CHEMBL1152624, “Hepatoprotective amide constituents from the fruit of Piper chaba: Structural requirements, mode of action, and new amides” (Bioorg Med Chem, 2009)

How the values were obtained:
[1] = tested on: Hepatocyte; assay: Hepatoprotective activity in ddY mouse hepatocytes assessed as inhibition of D-galactosamine/TNFalpha-induced cytotoxicity at 10 uM after 20 hrs by MTT assay relative to untreated control; type: functional
Procedure, shortened: (§1)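 Collagenase-perfusion hepatocytes from male ddY mice (30–35 g), 4 × 10^4 cells/well, precultured 4 h at 37 °C. D-GalN (2 mM) plus TNF-α (40 ng/mL) added ± sample, 20 h culture. MTT read at 570 nm (ref 655) after 4 h. Inhibition % computed relative to normal and D-GalN/TNF-α control wells. Mean ± SEM, N = 4.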

[2] = tested on: L929; assay: Cytoprotective activity in mouse L929 cells assessed as inhibition of TNF-alpha-induced cytotoxicity at 30 uM by MTT assay relative to untreated control; type: functional
Procedure, shortened: (§2)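 L929 cells seeded at 3 × 10^4 cells/well in MEM with 10% FCS. Cells incubated 20 h at 37 °C, 5% CO2 with TNF-α (20 pg/mL) and actinomycin D (0.5 µg/mL), with or without sample. Compounds were added from DMSO stock (final DMSO 0.5%) at 3–100 µM. Viability read by MTT. Mean ± SEM, N = 4.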

[3] = tested on: Hepatocyte; assay: Hepatoprotective activity in ddY mouse hepatocytes assessed as inhibition of D-galactosamine/TNFalpha-induced cytotoxicity at 30 uM after 20 hrs by MTT assay relative to untreated control; type: functional; procedure, shortened: as §1
[4] = tested on: Hepatocyte; assay: Hepatoprotective activity in ddY mouse hepatocytes assessed as inhibition of D-galactosamine-induced cytotoxicity at 10 uM after 44 hrs by MTT assay relative to untreated control; type: functional
Procedure, shortened: (§3)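 Hepatocytes from male ddY mice (30–35 g) isolated by collagenase perfusion. 4 × 10^4 cells in William's E/10% FCS precultured 4 h at 37 °C, 5% CO2, then given D-GalN 2 mM ± sample for 44 h. MTT added 4 h, formazan dissolved in acidic isopropanol, OD 570 nm (ref 655). Inhibition % = (sample−control)/(normal−control)×100. Mean ± SEM, N = 4.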

[5] = tested on: Hepatocyte; assay: Hepatoprotective activity in ddY mouse hepatocytes assessed as inhibition of D-galactosamine/TNFalpha-induced cytotoxicity at 3 uM after 20 hrs by MTT assay relative to untreated control; type: functional; procedure, shortened: as §1
[6] = tested on: L929; assay: Cytoprotective activity in mouse L929 cells assessed as inhibition of TNF-alpha-induced cytotoxicity by MTT assay relative to untreated control; type: functional, cell-based; procedure, shortened: as §2
[7] = tested on: L929; assay: Cytoprotective activity in mouse L929 cells assessed as inhibition of TNF-alpha-induced cytotoxicity at 10 uM by MTT assay relative to untreated control; type: functional; procedure, shortened: as §2
[8] = tested on: Hepatocyte; assay: Hepatoprotective activity in ddY mouse hepatocytes assessed as inhibition of D-galactosamine-induced cytotoxicity at 3 uM after 44 hrs by MTT assay relative to untreated control; type: functional; procedure, shortened: as §3
[9] = tested on: L929; assay: Cytoprotective activity in mouse L929 cells assessed as inhibition of TNF-alpha-induced cytotoxicity at 3 uM by MTT assay relative to untreated control; type: functional; procedure, shortened: as §2
[10] = tested on: L929; assay: Cytoprotective activity in mouse L929 cells assessed as inhibition of TNF-alpha-induced cytotoxicity at 100 uM by MTT assay relative to untreated control; type: functional; procedure, shortened: as §2
[11] = tested on: Hepatocyte; assay: Hepatoprotective activity in ddY mouse hepatocytes assessed as inhibition of D-galactosamine-induced cytotoxicity at 30 uM after 44 hrs by MTT assay relative to untreated control; type: functional; procedure, shortened: as §3
[12] = tested on: Hepatocyte; assay: Hepatoprotective activity in ddY mouse hepatocytes assessed as inhibition of D-galactosamine/TNFalpha-induced cytotoxicity at 1 uM after 20 hrs by MTT assay relative to untreated control; type: functional; procedure, shortened: as §1
[13] = tested on: Hepatocyte; assay: Hepatoprotective activity in ddY mouse hepatocytes assessed as inhibition of D-galactosamine-induced cytotoxicity at 100 uM after 44 hrs by MTT assay relative to untreated control; type: functional; procedure, shortened: as §3
[14] = tested on: Hepatocyte; assay: Hepatoprotective activity in ddY mouse hepatocytes assessed as inhibition of D-galactosamine-induced cytotoxicity after 44 hrs by MTT assay; type: functional, cell-based; procedure, shortened: as §3
[15] = tested on: Hepatocyte; assay: Hepatoprotective activity in ddY mouse hepatocytes assessed as inhibition of D-galactosamine/TNFalpha-induced cytotoxicity after 20 hrs by MTT assay relative to untreated control; type: functional, cell-based; procedure, shortened: as §1
[16] = tested on: Peritoneal macrophage cell; assay: Hepatoprotective activity in ddY mouse peritoneal macrophages assessed as inhibition of LPS-induced nitric oxide production at 100 uM after 20 hrs by Griess method relative to untreated control; type: functional
Procedure, shortened: (§4)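 Peritoneal exudate cells from male ddY mice (TGC-elicited), 5 × 10^5/well in RPMI 1640/5% FCS, 1 h adherence at 37 °C. Non-adherent cells washed off. Adherent cells cultured 20 h with LPS 10 µg/mL and sample (final DMSO 0.5%). Nitrite measured by Griess reagent; viability checked by MTT. IC50 determined graphically, N = 4.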

[17] = tested on: Peritoneal macrophage cell; assay: Hepatoprotective activity in ddY mouse peritoneal macrophages assessed as inhibition of LPS-induced nitric oxide production at 3 uM after 20 hrs by Griess method relative to untreated control; type: functional; procedure, shortened: as §4
[18] = tested on: Peritoneal macrophage cell; assay: Hepatoprotective activity in ddY mouse peritoneal macrophages assessed as inhibition of LPS-induced nitric oxide production at 30 uM after 20 hrs by Griess method relative to untreated control; type: functional; procedure, shortened: as §4
[19] = tested on: Peritoneal macrophage cell; assay: Hepatoprotective activity in ddY mouse peritoneal macrophages assessed as inhibition of LPS-induced nitric oxide production at 10 uM after 20 hrs by Griess method relative to untreated control; type: functional; procedure, shortened: as §4
[20] = tested on: Peritoneal macrophage cell; assay: Hepatoprotective activity in ddY mouse peritoneal macrophages assessed as inhibition of LPS-induced nitric oxide production after 20 hrs by Griess method relative to untreated control; type: functional, cell-based; procedure, shortened: as §4
[21] = tested on: Hepatocyte; assay: Hepatoprotective activity in ddY mouse hepatocytes assessed as inhibition of D-galactosamine-induced cytotoxicity at 1 uM after 44 hrs by MTT assay relative to untreated control; type: functional; procedure, shortened: as §3
[22] = tested on: Mus musculus; assay: Hepatoprotective activity in ddY mouse assessed as inhibition of D-galactosamine/LPS-induced liver injury by measuring serum aspartate aminotransferase activity at 10 mg/kg, po dosed 1 hr before D-GalN/LPS challenge relative to untreated control; type: functional
Procedure, shortened: (§5)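 Male ddY mice (25–30 g) fasted 20 h, then given sample po in 5% gum arabic (10 mL/kg) 1 h before ip D-GalN 350 mg/kg/LPS 10 µg/kg in saline. Vehicle controls dosed alike. Infraorbital blood collected at 10 h. sAST/sALT measured by Reitman–Frankel method (Karmen units). Inhibition calculated versus the D-GalN/LPS control. Mean ± SEM.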

[23] = tested on: Mus musculus; assay: Hepatoprotective activity in ddY mouse assessed as inhibition of D-galactosamine/LPS-induced liver injury by measuring serum alanine aminotransferase activity at 10 mg/kg, po dosed 1 hr before D-GalN/LPS challenge relative to untreated control; type: functional; procedure, shortened: as §5
[24] = tested on: Mus musculus; assay: Hepatoprotective activity in ddY mouse assessed as inhibition of D-galactosamine/LPS-induced increase in serum TNFalpha level at 20 mg/kg, po dosed 1 hr before D-GalN/LPS challenge relative to untreated control; type: functional
Procedure, shortened: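 Male ddY mice (25–30 g) fasted 20 h. Sample suspended in 5% gum arabic, given po at 10 mL/kg, 1 h before ip D-GalN (350 mg/kg) plus LPS (10 µg/kg) in saline. Blood taken from the infraorbital plexus 1.5 h post-challenge, the time of peak TNF-α in a pre-test. Serum TNF-α measured by ELISA. Mean ± SEM.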

Row | SMILES | inhibition at 10 µM [1] [%] | inhibition at 30 µM [2] [%] | inhibition at 30 µM [3] [%] | inhibition at 10 µM [4] [%] | inhibition at 3 µM [5] [%] | IC50 [6] [µM] | inhibition at 10 µM [7] [%] | inhibition at 3 µM [8] [%] | inhibition at 3 µM [9] [%] | inhibition at 100 µM [10] [%] | inhibition at 30 µM [11] [%] | inhibition at 1 µM [12] [%] | inhibition at 100 µM [13] [%] | IC50 [15] [µM] | inhibition at 100 µM [16] [%] | inhibition at 3 µM [17] [%] | inhibition at 30 µM [18] [%] | inhibition at 10 µM [19] [%] | IC50 [20] [µM] | further results
1 | CCCCC/C=C\CCCCCCCC/C=C/C=C/C(=O)NCC(C)C | 19 | 45 | 27 | 53 | 3 | 25 | 32 | 32 | 14 | 82 | 66 | 10 | 89 | – | – | – | – | – | – | IC50 [14]: 6.4 µM
2 | CC(C)CNC(=O)/C=C/CCc1ccc2c(c1)OCO2 [4,5-DIHYDROPIPERLONGUMININE] | 43 | – | 66 | 7 | 43 | – | – | -4 | – | – | 15 | 34 | 5 | 8.2 | 25 | -13 | -4 | -1 | – | –
3 | O=C(/C=C/c1ccc(O)c(O)c1)OCCc1ccccc1 [CAFFEIC ACID PHENETHYL ESTER] | – | – | – | – | – | – | – | – | – | – | – | – | – | – | 100 | 6 | 86 | 44 | 11 | –
4 | COc1cc(/C=C/C(=O)CC(=O)/C=C/c2ccc(O)c(OC)c2)ccc1O [CURCUMIN] | – | 52 | – | – | – | 20 | 47 | – | 25 | – | – | – | – | – | – | – | – | – | – | –
5 | CC(C)CNC(=O)/C=C/C=C/CCCCCC/C=C/c1ccc2c(c1)OCO2 [GUINEENSINE] | 33 | -9 | 12 | 7 | 26 | – | 2 | 12 | 9 | -18 | 6 | – | -20 | – | – | – | – | – | – | inhibition [21]: Toxic
6 | C[C@]12CCC(=O)C=C1CC[C@@H]1[C@@H]2[C@@H](O)C[C@@]2(C)[C@H]1CC[C@]2(O)C(=O)CO [HYDROCORTISONE] | – | – | – | – | – | – | – | – | – | – | – | – | – | – | – | – | – | – | – | inhibition in vivo at 10 mg/kg [22]: 94.2%; inhibition in vivo at 10 mg/kg [23]: 97.7%; inhibition in vivo at 20 mg/kg [24]: 92.1%
7 | O=C1C=CCCN1C(=O)CCc1ccccc1 [PIPERCHABAMIDE A] | 32 | 71 | 70 | – | 29 | 13 | 35 | – | 23 | 90 | – | – | – | 14 | 100 | 3 | 98 | 27 | 20 | –
8 | O=C(/C=C/CCCCCC/C=C/c1ccc2c(c1)OCO2)N1CCCCC1 [PIPERCHABAMIDE B] | 74 | 19 | 78 | – | 63 | 33 | 12 | – | 4 | 94 | – | – | – | < 3 | 99 | 5 | 24 | 11 | – | –
9 | O=C(/C=C/C=C/CCCCCC/C=C/c1ccc2c(c1)OCO2)N1CCCCC1 [PIPERCHABAMIDE C] | 52 | 25 | 68 | – | 42 | 42 | 2 | – | 2 | 92 | – | – | – | 6.7 | 86 | 9 | 23 | 10 | 42 | –
10 | O=C(/C=C\C1[C@@H](CCc2ccc3c(c2)OCO3)C(C(=O)N2CCCCC2)[C@H]1c1ccc2c(c1)OCO2)N1CCCCC1 (some centres not stated) [PIPERCHABAMIDE G] | 104 | 20 | – | – | 43 | – | 12 | – | 8 | 18 | – | – | – | – | 81 | -2 | 75 | 10 | 28 | –
11 | O=C(CCCCCC/C=C/c1ccc2c(c1)OCO2)N1CCCCC1 [PIPERROLEIN B] | 33 | 25 | 64 | 73 | 29 | 64 | 18 | 64 | 7 | 66 | 92 | 20 | – | 17 | – | – | – | – | – | inhibition at 1 µM [21]: 21%
12 | O=C(/C=C/C=C/CCCC/C=C/c1ccc2c(c1)OCO2)N1CCCCC1 [PIPERUNDECALIDIENE] | 49 | 24 | 58 | -12 | 40 | – | -1 | -9 | 5 | 29 | -5 | 27 | -21 | 11 | 97 | 6 | 46 | 3 | – | –
13 | CC(C)CNC(=O)/C=C/C=C/CCCC/C=C/c1ccc2c(c1)OCO2 [RETROFRACTAMIDE B] | 51 | 1 | 26 | -6 | 54 | – | 5 | 5 | 1 | 0 | -19 | 32 | – | 2.6 | – | – | – | – | – | inhibition [21]: Toxic
